Shown are actives, neighbours in structure and some others; about 3.2% of the full set was active somewhere.
DAX1 inh-1 = DAX1 (NR0B1) inhibition, primary screen; inhibition, % at 6.8 µM; AID 652010; 1.1% of 370,000 active; HEK293T StAR-luciferase reporter, SF-1/DAX-1 repression relief;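 active = inhibition above the mean over all tested compounds plus 3 SD, cut at about 3.6% in these data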;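 also: 0% = DAX-1 cells with DMSO and 100% = cells lacking DAX-1 with DMSO; higher inhibition means more luminescence from relief of DAX-1 repression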
GASC-1 inh = inhibitors of human GASC-1 (JMJD2C) demethylase. AID 2099. inhibition, % at 2.35 µM. GST-JMJD2C(1-420) H3K9me3 demethylation, DELFIA europium. 0.069% of 330,000 active. Q9H3R0;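 active = more than half of a compound's replicate wells show inhibition beyond 50%, single wells judged on their own value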;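 also: signal counts dimethyl H3K9 product captured on neutravidin plate; 0% = median of DMSO wells and 100% = 0.3 times that DMSO median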
Target sequence (Q9H3R0 1-420 limits assumed): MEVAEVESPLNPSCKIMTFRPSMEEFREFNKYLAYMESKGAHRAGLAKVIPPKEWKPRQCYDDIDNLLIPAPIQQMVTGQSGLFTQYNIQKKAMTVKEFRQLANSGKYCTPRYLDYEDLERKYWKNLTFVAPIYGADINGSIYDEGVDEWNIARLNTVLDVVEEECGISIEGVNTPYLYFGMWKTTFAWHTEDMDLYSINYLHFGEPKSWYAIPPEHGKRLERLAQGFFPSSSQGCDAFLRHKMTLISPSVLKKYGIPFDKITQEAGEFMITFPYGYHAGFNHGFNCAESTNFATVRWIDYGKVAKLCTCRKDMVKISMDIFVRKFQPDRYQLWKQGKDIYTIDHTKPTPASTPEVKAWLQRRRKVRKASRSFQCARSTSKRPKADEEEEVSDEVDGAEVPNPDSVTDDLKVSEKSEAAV
SMARCA2 act = activators of SMARCA2 function; MG213 cells, MMTV-luciferase reporter, dexamethasone, overnight; 1% of 370,000 active; activation, % at 9.1 µM; in the data active = activation above about 7.8%;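 also: 0% = vehicle wells and 100% = reference activator wells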
NR2E3 ag-1 = agonists of human NR2E3 nuclear receptor. Q9Y5X4. CHO-S Gal4-NCOR/VP16-NR2E3 two-hybrid, luciferase. AID 602229. 0.35% of 360,000 active. inhibition of corepressor binding, % at 3.98 µM;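 active = inhibition above the mean of all tested compounds plus 3 SD, cut at about 70% in these data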;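 also: 0% = DMSO with NR2E3 transfected cells and 100% = cells lacking NR2E3 construct; higher means lower luciferase signal from less NR2E3 corepressor binding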
DAX1 inh-2 = NR0B1 (DAX1) inhibition; 0.99% of 340,000 active; AID 504766; inhibition, % at 6.75 µM; HEK293 Gal4-DAX1 luciferase reporter, luminescence;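 active = inhibition above the mean over all tested compounds plus 3 SD, cut at about 4.2% in these data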;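 also: 0% = DAX1-transfected cells with DMSO and 100% = empty-vector control cells with DMSO; inhibition shows as a rise in luminescence from relieved DAX1 repression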
NR2E3 ag-2 = activates human photoreceptor nuclear receptor NR2E3. GST-NR2E3/biotin-RetCOR TR-FRET, 1536-well. inhibition of corepressor binding, % at 4.78 µM. 0.12% of 320,000 active;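 active = percent inhibition above the cutoff of mean plus 3 SD of all tested compounds, set per screening campaign, cut at about 20% in these data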;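 also: 0% = DMSO wells and 100% = biotin wells as full block of FRET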
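Material: NR2E3–RetCOR corepressor complex / Incubation: Compound–protein incubation for 5 h at 4 °C / Dosing: compound at 4.8 µM, single dose / Detection: time-resolved FRET / Benchmarks: high control biotin, low control 0.6% DMSO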
DAX1 conf = NR0B1 (human) inhibition, confirmation; shares compounds with DAX1 inh-1; HEK293T StAR-promoter luciferase reporter, SF-1/DAX-1 repression; inhibition, % at 6.8 µM; 87% of 2,400 active; AID 652134;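 active = inhibition above the average of every tested compound plus 3 SD, cut at about 3.8% in these data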;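 also: 0% = DAX-1 cells with DMSO and 100% = no DAX-1 control cells with DMSO; active compounds raise luminescence by relieving repression of the StAR reporter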
SF1 AF2mut Luc = counter-screen for DAX1 inhibitors: nonselective inhibitors with SF-1 AF2 mutant. shares compounds with DAX1 inh-1. HEK293 StAR-luciferase, luminescence. inhibition, % at 6.8 µM. 78% of 2,400 active;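 active = inhibition above the mean of all tested compounds plus 3 SD, cut at about 3% in these data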;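 also: 0% = DAX-1 transfected cells with DMSO and 100% = cells without DAX-1 with DMSO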
* hit, by the source's call; . = not tested or not shown.

SMILES	DAX1 inh-1	GASC-1 inh	SMARCA2 act	NR2E3 ag-1	DAX1 inh-2	NR2E3 ag-2	DAX1 conf	SF1 AF2mut Luc
Cc1ccsc1C(=O)OCc1csc(-c2ccccc2)n1	4.7*	-17	5	-181	1	2	21*	14*
CCCN1CCN(CCCNC(=O)c2ccc3c(c2)NC(=O)c2ccccc2S3)CC1	6.1*	3	0	-27	1	0	4.4*	1
Cc1nc2ccc(NC(=O)c3cccs3)cc2s1	7.4*	54	8	-109	0	-3	9.3*	4.7*
CCNC(=O)c1c(NC(=O)c2cc(-c3cc(C)cc(C)c3O)n[nH]2)sc2c1CCCC2	0	.	2	3	0	.	.	.
COc1ccc(CCc2ccc3ccccc3n2)cc1	5.7*	.	2	-95	2	.	13*	6.8*
COc1cccc(CNC(=O)CN2C(=O)CCSc3ccc(S(=O)(=O)N4CCCC4)cc32)c1	-1	4	-2	12	-1	3	.	.
C[C@H]1COc2cc(N3CCCC3)ccc2S(=O)(=O)N1C	-1	.	-1	.	.	.	.	.
CCOC(=O)Cc1csc(NS(=O)(=O)c2cccc([N+](=O)[O-])c2)n1	0	-2	-1	-24	0	-1	.	.
CC(=O)Nc1ccc(NC(=O)C2CCCN2C(=O)Nc2ccccc2[N+](=O)[O-])cc1 (stereo not drawn)	0	16	-1	-30	0	-1	.	.
N#Cc1c(NC(=O)c2cnn3cccnc23)sc2c1CCCC2	1	13	-1	-10	1	0	.	.
COc1cccc(NC(=O)c2ccc3c(c2)CCCC3)c1	18*	-1	3	-23	1	-1	13*	8.2*
Cc1cc(CNC(=O)c2cc(COc3ccc(F)c(F)c3)on2)nn1C	6.4*	6	3	-133	2	-3	7.4*	3.8*
Cc1csc(NC(=O)COc2ccc3c(c2)CCC3)n1	4.7*	.	2	-19	2	4	9.6*	8.5*
COc1ccc(-c2ccc(OC)cc2)cc1	0	-1	-2	-16	2	0	.	.
N=C1S/C(=C\c2ccc(-c3cccc(Cl)c3)o2)C(=O)N1c1nccs1	0	3	-1	4	0	0	.	.
CCCCOCCCNC(=O)C[C@@H]1C(=O)N(Cc2ccc(OC)cc2)C2=CCN(C(=O)OC(C)(C)C)C[C@]21C(=O)OCC	-1	.	-2	.	.	.	.	.
C[C@@H]1OC(C2CCCCC2)N(C)[C@H]2C[C@H]3c4[nH]c5cccc(-c6ccccc6)c5c4CCN3C[C@@H]12 (stereo partly drawn)	-1	.	0	.	.	.	.	.
COc1ccc(-c2cc3ncc(-c4ccccc4)c(N)n3n2)cc1	6.5*	-3	2	-37	1	.	15*	7.0*
COc1ccc(/C=N/Nc2nc3ccccc3s2)cc1O	8.6*	-2	-1	-186	-3	.	21*	8.1*
CCCCOc1ccc(C(=O)NC2CCCCN(Cc3cccc(Cl)c3)C2=O)cc1 (stereo not drawn)	-3	.	-5	.	.	.	.	.
c1ccn2c(SCc3ccc4c(c3)OCCO4)nnc2c1	4.5*	.	0	-70	2	5	5.3*	3.5*
O=C(NCCc1ccccc1)c1cnc2ccccn2c1=O	5.2*	-3	7	-84	0	3	13*	5.7*
COc1ccc(OC)c(S(=O)(=O)N2CCC(C(=O)Nc3ccc(C)c(C)c3)CC2)c1	-2	-4	-5	8	-3	-1	.	.
N#Cc1ccc(/C=C2\CC3(OC(=O)c4ccco4)CCCN2C3)cc1 (stereo not drawn)	1	.	-3	.	.	.	.	.
COc1cc(/C=N/n2c(-c3cc(-c4ccccc4)n[nH]3)n[nH]c2=S)ccc1OCc1ccccc1	1	.	4	.	.	.	.	.
CCOc1ccc(-n2c(SCC(=O)Nc3ccc4c(c3)c3ccccc3n4CC)nnc2-c2cccnc2)cc1	-2	.	0	.	.	.	.	.

Compound activity: PubChem BioAssay, several laboratories
